Apaf-1 inh = inhibitors of human Apaf-1 apoptosome | O14727 | reconstituted apoptosome caspase-3 activity, DEVD-Rh110 fluorescence | inhibition, % at 20 µM | 330,000 compounds, 0.71% hits; active means inhibition of at least 40% at 20 µM
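Material: reconstituted apoptosome with Apaf-1, cytochrome c, caspase-9, procaspase-3, dATP. Technique: Rh110 fluorescence intensity. Buffer or medium: pH 7.5 Hepes buffer with CHAPS, BSA, DTT. Times: 30 min plus 50 min, RT.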
GSTO1 counter = blocks human GSTO1 in RBBP9 counter-screen; recombinant GSTO1, activity-based probe fluorescence polarization; 300,000 compounds, 1.1% hits; P78417; AID 1974; inhibition, % at 5.96 µM;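 active means inhibition above the campaign mean inhibition plus 3 SD, cut at about 35% in these data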
PAD4 FP inh = PAD4 (human) enzyme inhibition. Q9UM07. recombinant PAD4, RCA probe fluorescence polarization. inhibition, % at 6.36 µM. 330,000 compounds, 0.41% hits. AID 485272;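 active means percent inhibition above a cutoff equal to the mean of all tested compounds plus 3 SD, cut at about 15% in these data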
Target sequence (Q9UM07 whole entry, looked up): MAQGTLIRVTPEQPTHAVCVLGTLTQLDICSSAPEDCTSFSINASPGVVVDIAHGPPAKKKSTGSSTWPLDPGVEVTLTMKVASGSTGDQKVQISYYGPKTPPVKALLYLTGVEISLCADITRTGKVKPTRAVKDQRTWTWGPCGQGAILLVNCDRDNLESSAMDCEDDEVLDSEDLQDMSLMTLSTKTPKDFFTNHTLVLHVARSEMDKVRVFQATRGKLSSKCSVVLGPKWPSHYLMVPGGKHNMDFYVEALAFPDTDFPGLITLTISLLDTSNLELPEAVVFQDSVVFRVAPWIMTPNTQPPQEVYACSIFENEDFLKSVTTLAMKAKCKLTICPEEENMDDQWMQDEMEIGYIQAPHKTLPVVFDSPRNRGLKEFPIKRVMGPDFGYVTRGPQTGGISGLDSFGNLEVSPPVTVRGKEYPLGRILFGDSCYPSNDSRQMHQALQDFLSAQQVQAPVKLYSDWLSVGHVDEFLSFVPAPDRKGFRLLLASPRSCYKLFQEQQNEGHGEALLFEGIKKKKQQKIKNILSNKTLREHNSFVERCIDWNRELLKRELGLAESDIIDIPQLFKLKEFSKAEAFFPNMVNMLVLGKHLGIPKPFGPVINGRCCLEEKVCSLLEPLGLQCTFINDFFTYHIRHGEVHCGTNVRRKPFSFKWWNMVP
CTSL1 counter = counter-screen for PFM18AAP inhibitors: inhibitors of F. hepatica cathepsin L1 | recombinant F. hepatica cathepsin L1, Z-Leu-Arg-MCA fluorescence | inhibition, % at 5.96 µM | 300,000 compounds, 0.49% hits;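 active means inhibition above the mean of all tested compounds plus 3 SD, set per screening campaign, cut at about 17% in these data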
TDP2 absorb = TDP2 (human) inhibition, absorbance primary screen. O95551. recombinant TDP2, T5PNP hydrolysis, p-nitrophenol absorbance 415 nm. AID 720702. 370,000 compounds, 0.34% hits. inhibition, % at 12.8 µM;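 active means inhibition above the mean of all tested compounds plus 3 SD, set per campaign, cut at about 25% in these data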
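Incubation: 2 h at 37 °C; Test system: recombinant human TDP2; Quantity: enzyme 120 nM; Read-out basis: percent inhibition; Medium: 50 mM Tris-HCl pH 7.5 with Mg2+, KCl, DTT, BSA; Repeats: single replicate; Compound: 12.8 µM single point, 1% DMSO; Signal: epi absorbance; Reagent: 5 mM T5PNP chromogenic substrate; Benchmarks: no-enzyme high, DMSO-plus-enzyme low.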
PAD4 FP conf = PAD4 (human) inhibition, confirmed; inhibition, % at 6.36 µM; shares compounds with PAD4 FP inh; 1,200 compounds, 28% hits; AID 488796; recombinant PAD4, RCA probe fluorescence polarization;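 active means mean inhibition across replicates above the hit cutoff set by the earlier primary screen, cut at about 15% in these data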;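 further: inhibitors block active-site labeling by the probe so polarization falls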
Apaf-1 inh conf2 = Apaf-1 inhibition, single-dose confirmed; AID 504614; reconstituted apoptosome, caspase-3 DEVD-Rh110 fluorescence; 1,800 compounds, 25% hits; shares compounds with Apaf-1 inh; inhibition, % at 20 µM;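 active means mean inhibition of at least 40% at 20 µM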
Rh110 quench = Rh110 signal interference in Apaf-1 inhibitor counter-screen. 1,800 tested, under 10 active. activation (fluorescence interference), % at 20 µM. AID 504615. shares compounds with Apaf-1 inh. Rh110 fluorescence interference, quenched caspase reaction;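 active means signal rise of 40% or more at 20 µM, treated as a fluorescence artifact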
TDP2 inh conf = confirmation of human TDP2 inhibitors | shares compounds with TDP2 absorb | recombinant human TDP2, absorbance read-out | inhibition, % at 12.8 µM | 1,100 compounds, 22% hits; in the data active means inhibition above about 25%
Each line names hits and unclear results; the compound was inactive in the other large screens (follow-up assays come after a bar, where shown). The list is not random: actives were taken first. Their share in the collection is about 1.8%.

CN1CCC23c4ccccc4NC1C21CCN(C)C3Nc2ccccc21	none
COc1ccc(/C=N/Nc2nnc(C)n2N)cc1OC	PAD4 FP inh 25.4, TDP2 absorb 53.8 | PAD4 FP conf inactive | TDP2 inh conf inactive
C/C(=C\C(=O)c1ccccc1)Nc1ccc(N2CCOCC2)cc1	PAD4 FP inh 20.1, TDP2 absorb 33.4 | PAD4 FP conf inactive | TDP2 inh conf inactive
CCN(Cc1cc(=O)[nH]c2ccccc12)C(=O)C(C)C	none
COC(=O)[C@]12C[C@H](CC(=O)N3CCN(C(=O)C4CC4)CC3)C(=O)N(Cc3ccc(Cl)cc3Cl)C1=C[C@H](C(C)C)O[C@@H]2C1CC1	none (no result: Apaf-1 inh, GSTO1 counter, PAD4 FP inh, CTSL1 counter)
COc1cccc(-c2cc(=O)[nH][nH]2)c1	PAD4 FP inh 38.1, TDP2 absorb 77.4 | PAD4 FP conf inactive | TDP2 inh conf inactive
CCOC(=O)Cc1[nH]nc2c1C(c1cc(OC)ccc1OC)C(C#N)=C(N)O2 (stereo not given)	none
O=C(Nc1ccc(N2C(=O)CC(c3ccccc3)C2=O)c(Cl)c1)c1ccccn1 (stereo not given)	none (no result: Apaf-1 inh, GSTO1 counter, PAD4 FP inh, CTSL1 counter)
Cc1nnc(N/N=C\c2ccc(-c3cccc(C(=O)O)c3)o2)n1N	PAD4 FP inh 29.7, TDP2 absorb 59.1 | PAD4 FP conf inactive | TDP2 inh conf inactive
CCCCNS(=O)(=O)/C=C/c1ccccc1CCNC(=O)OC(C)(C)C	none (no result: Apaf-1 inh, GSTO1 counter, PAD4 FP inh, CTSL1 counter)
Cc1nnc(N/N=C/c2ccc(Br)cc2)n1N	PAD4 FP inh 35.9, TDP2 absorb 73.6 | PAD4 FP conf inactive | TDP2 inh conf inactive
Cc1nnc(N/N=C/c2ccc(-c3ccc(Br)cc3)o2)n1N	PAD4 FP inh 23.7, TDP2 absorb 56.5 | PAD4 FP conf inactive | TDP2 inh conf inactive
CC1=NN(c2ccccc2)C(=O)/C1=C\c1ccc(Br)s1	Apaf-1 inh 96.0, PAD4 FP inh 16.4, TDP2 absorb 52.1 | PAD4 FP conf inactive | Apaf-1 inh conf2 inactive | Rh110 quench inactive | TDP2 inh conf 27.6
C=CCN(CC=C)Cc1c(C)[nH]c2c(C)c(C)ccc2c1=O	none
Oc1ccccc1CNc1cccc2cccnc12	Apaf-1 inh 94.7, PAD4 FP inh 34.8, TDP2 absorb 35.5 | PAD4 FP conf inactive | Apaf-1 inh conf2 inactive | Rh110 quench inactive | TDP2 inh conf inactive
CC(=O)c1ccc(NC(=S)Nc2ccc(N3CCOCC3)cc2)cc1	PAD4 FP inh 19.6, TDP2 absorb 27.9 | PAD4 FP conf inactive | TDP2 inh conf inactive
Cc1nn(-c2ccccc2)c2c1C(c1ccccc1)C(C#N)=C(N)O2 (stereo not given)	Apaf-1 inh 96.5, GSTO1 counter 37.1, PAD4 FP inh 61.3, TDP2 absorb 40.4 | PAD4 FP conf inactive | Apaf-1 inh conf2 inactive | Rh110 quench inactive | TDP2 inh conf inactive
CC1(OC(=O)CCc2ccccc2)C(=O)C=C2C=C(c3ccc(C#N)cc3)N(C(CO)CO)C=C2C1=O (stereo not given)	none
C=CCNC(=S)N/N=C/c1cn(C)c2ccccc12	none
COCCCn1c(=O)c2sccc2n(Cc2ccccc2)c1=O	none
CCOC(=O)[C@@]12CCC3=C1N(CCC3)C(=O)[C@H](CC(=O)N1CCCCC1)C2	none (no result: Apaf-1 inh, GSTO1 counter, PAD4 FP inh, CTSL1 counter)
O=C(O)COc1ccccc1Cc1ccccc1	none
CC1(OC(=O)C2CCCC2)C(=O)C=C2C=C(c3ccsc3)N(Cc3ccc4c(c3)OCO4)C=C2C1=O (stereo not given)	none
COc1ccc(/C=N/Nc2nnc(C)n2N)cc1OC(C)=O	PAD4 FP inh 44.6, TDP2 absorb 42.4 | PAD4 FP conf inactive | TDP2 inh conf inactive
COc1ccc(OC)c(C2C(C#N)=C(N)Oc3c2c(C)nn3-c2ccc(C)cc2)c1 (stereo not given)	GSTO1 counter 34.8, PAD4 FP inh 54.1, TDP2 absorb 59.8 | PAD4 FP conf inactive | TDP2 inh conf inactive
CC1=NN(c2ccc(Cl)cc2)C(=O)C1	GSTO1 counter 36.1, PAD4 FP inh 30.6, TDP2 absorb 57.6 | PAD4 FP conf inactive | TDP2 inh conf inactive

Screens (PubChem)
